Active and inactive are the calls of the source. No cut-off for these calls is given here.
What was measured:
[1] = target: T1, Androgen receptor (Homo sapiens) (UniProt P10275); test: Antagonist activity at androgen receptor in human LNCAP cells assessed as decrease in prostate specific antigen mRNA level at 2.5 uM after 20 hrs by real time RT-PCR analysis; type: functional, cell-based
T1 sequence (whole entry): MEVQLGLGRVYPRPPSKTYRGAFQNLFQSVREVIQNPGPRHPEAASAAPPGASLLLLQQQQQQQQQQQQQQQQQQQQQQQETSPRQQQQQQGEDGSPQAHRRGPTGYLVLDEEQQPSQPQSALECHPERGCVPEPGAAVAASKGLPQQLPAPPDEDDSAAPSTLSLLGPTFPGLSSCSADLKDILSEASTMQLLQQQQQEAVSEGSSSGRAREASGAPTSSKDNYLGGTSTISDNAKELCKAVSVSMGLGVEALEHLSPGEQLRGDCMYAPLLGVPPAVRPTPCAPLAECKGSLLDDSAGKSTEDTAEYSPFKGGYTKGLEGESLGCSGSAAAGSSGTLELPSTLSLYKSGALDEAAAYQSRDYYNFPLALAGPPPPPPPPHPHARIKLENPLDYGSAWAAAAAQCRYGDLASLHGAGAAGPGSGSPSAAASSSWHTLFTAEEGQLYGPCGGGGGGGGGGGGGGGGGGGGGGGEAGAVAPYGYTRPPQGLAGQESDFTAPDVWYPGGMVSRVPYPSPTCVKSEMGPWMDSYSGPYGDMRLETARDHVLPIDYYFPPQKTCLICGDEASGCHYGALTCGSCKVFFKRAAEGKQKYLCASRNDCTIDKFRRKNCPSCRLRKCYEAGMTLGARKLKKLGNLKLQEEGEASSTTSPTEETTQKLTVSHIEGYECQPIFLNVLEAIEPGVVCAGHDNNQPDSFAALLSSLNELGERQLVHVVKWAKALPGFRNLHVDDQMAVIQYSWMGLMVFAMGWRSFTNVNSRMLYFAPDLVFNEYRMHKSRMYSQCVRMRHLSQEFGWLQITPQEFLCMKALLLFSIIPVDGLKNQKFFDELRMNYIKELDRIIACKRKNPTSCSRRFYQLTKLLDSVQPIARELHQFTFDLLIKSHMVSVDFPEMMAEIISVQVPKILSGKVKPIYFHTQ
Outline: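 LNCaP prostate cancer cells (AR carries T877A ligand-binding-domain mutation) exposed to compound at 2.5 μM for 20 hr; PSA mRNA quantified by real-time RT-PCR and expressed relative to DMSO-treated control cells set to 1; mean values, n = 3.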

[2] = target: T1, Androgen receptor (Homo sapiens); test: Agonist activity at androgen receptor in human LNCAP cells assessed as potentiation of R1881-induced prostate specific antigen mRNA expression at 1 uM after 20 hrs by real time RT-PCR analysis; type: functional, cell-based
Outline: (§1)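 LNCaP cells were first kept 3 days in phenol red-free RPMI 1640 with 10% charcoal-stripped FBS and 1% antibiotic-antimycotic. They were then exposed for 20 hr to compound at 10, 5 or 1 μM together with 0.5 nM R1881. PSA and TMPRSS2 mRNA were quantified by real-time RT-PCR against DMSO-treated controls.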

[3] = target: T1, Androgen receptor (Homo sapiens); test: Agonist activity at androgen receptor in human LNCAP cells assessed as potentiation of R1881-induced transmembrane protease serine 2 mRNA expression at 1 uM after 20 hrs by real time RT-PCR analysis; type: functional, cell-based; outline: as §1
[4] = target: T1, Androgen receptor (Homo sapiens); test: Antagonist activity at androgen receptor in human LNCAP cells assessed as inhibition of R1881-induced transmembrane protease serine 2 mRNA expression after 20 hrs by real time RT-PCR analysis; type: functional, cell-based; outline: as §1
[5] = target: T1, Androgen receptor (Homo sapiens); test: Antagonist activity at androgen receptor in human LNCAP cells assessed as inhibition of R1881-induced prostate specific antigen mRNA expression after 20 hrs by real time RT-PCR analysis relative to control; type: functional, cell-based; outline: as §1
[6] = target: T1, Androgen receptor (Homo sapiens); conditions: LNCaP, 10 uM
[7] = target: T1, Androgen receptor (Homo sapiens); conditions: LNCaP, 10 uM; remark: listed apart in the source
[8] = target: T1, Androgen receptor (Homo sapiens); conditions: LNCaP, 10 uM; remark: listed apart in the source
[9] = target: T1, Androgen receptor (Homo sapiens); conditions: LNCaP, 10 uM; remark: listed apart in the source
[10] = target: T2, Androgen receptor (Homo sapiens, UniProt P10275); test: Antagonist activity at androgen receptor in human LNCAP cells assessed as decrease in transmembrane protease serine 2 mRNA level after 20 hrs by real time RT-PCR analysis
T2 sequence (P10275 whole entry): T1 sequence (whole entry)

[11] = target: T2, Androgen receptor; test: Antagonist activity at androgen receptor in human LNCAP cells assessed as decrease in prostate specific antigen mRNA level after 20 hrs by real time RT-PCR analysis
[12] = tested on: LNCaP; test: Cytotoxicity against human LNCAP cells after 3 days; type: functional, cell-based; conditions: 72 h
[13] = target: T1, Androgen receptor (Homo sapiens); conditions: LNCaP, 10 uM; remark: listed apart in the source

Compound	inhibition [1] [%]	inhibition [4]	inhibition [5]	further results
COc1cccc(OC)c1C(=O)/C=C/c1cccc([N+](=O)[O-])c1	85			
COc1ccccc1C(=O)/C=C/c1ccccc1	63			
COc1cccc(OC)c1C(=O)/C=C/c1ccccc1C(F)(F)F	87			
COc1ccc(C(=O)/C=C/c2cccc([N+](=O)[O-])c2)c(OC)c1OC	84	Dose-dependent effect	Dose-dependent effect	Activity [2]: Active; Activity [3]: Active
COc1ccc(C(=O)/C=C/c2ccc([N+](=O)[O-])cc2)c(OC)c1OC	84	Dose-dependent effect	Dose-dependent effect	
COc1cccc(OC)c1C(=O)/C=C/c1ccc([N+](=O)[O-])cc1	90			
COc1ccccc1C(=O)/C=C/c1ccccc1[N+](=O)[O-]	94	Dose-dependent effect	Dose-dependent effect	inhibition [6]: Active; inhibition [7]: 99%; inhibition [8]: Dose-dependent effect; inhibition [9]: 89%; IC50 [10]: 750 nM; IC50 [11]: 600 nM; IC50 [12]: 3400 nM; inhibition [13]: Active
COc1ccccc1C(=O)/C=C/c1ccccc1C(F)(F)F	94			
COc1ccc(OC)c(C(=O)/C=C/c2ccc(C#N)cc2)c1	82			
COc1ccc(C(=O)/C=C/c2cccc(C(F)(F)F)c2)c(OC)c1OC	81			
COc1cccc(OC)c1C(=O)/C=C/c1ccc([N+](=O)[O-])cc1[N+](=O)[O-]	81			
COc1ccc(C(=O)/C=C/c2ccc([N+](=O)[O-])cc2)cc1OC		Dose-dependent effect	Dose-dependent effect	
COc1ccc(C(=O)/C=C/c2ccc(C#N)cc2)cc1OC	85	Dose-dependent effect	Dose-dependent effect	
